Consider 20 molecules from ChEMBL document CHEMBL5131497, “Design, Synthesis, and Characterization of TNP-2198, a Dual-Targeted Rifamycin-Nitroimidazole Conjugate with Potent Activity against Microaerophilic and Anaerobic Bacterial Pathogens” (J Med Chem, 2022).

≈ marks a conversion by molar mass, not a printed value.

Format in all cases: functional
One experiment concerns Staphylococcus aureus. Briefly: Antibacterial activity against Staphylococcus aureus ATCC 29213.
Experiment [1] concerns Clostridioides difficile. In words: Antibacterial activity against Clostridioides difficile ATCC 9689.
The subject of experiment [2] is Helicobacter pylori. Briefly: Antibacterial activity against Helicobacter pylori ATCC 700392. A digest of the protocol: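 Agar dilution per CLSI. Wild-type H. pylori ATCC 700392 (CB1531). Drugs prepared from 100× stocks as 2-fold dilutions in Mueller–Hinton agar with aged (≥2 weeks) sheep blood (5% v/v). Combinations were at 1:1 molar ratio. MIC read after 5 days at 35 °C under microaerobic atmosphere from a campylobacter gas-generating system.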

Experiment [3] deals with Helicobacter pylori. In words: Antibacterial activity against rifampicin resistant Helicobacter pylori harboring rpoBL525I/D530N mutant.
The subject of experiment [4] is Clostridioides difficile. Briefly: Antibacterial activity against rifampicin-resistant Clostridioides difficile harboring rpoBQ489K mutant.
In experiment [5] the test system is Clostridioides difficile. In words: Antibacterial activity against Clostridioides difficile BAA 1382.
The subject of experiment [6] is Helicobacter pylori. In words: Antibacterial activity against Helicobacter pylori infected in C57/BL6 mouse assessed as bacterial load in stomach at 1 mg/kg administered twice daily via oral gavage starting from 7 days post inoculation and administered for 7 days in presence of 10 mg/kg clarithromycin and 20 mg/kg amoxicillin (reference value: 5.25 log10CFU). The conditions noted are these: time 7 day.

As for `C[C@]1(COc2ccc(N3CCC(Oc4ccc(OC(F)(F)F)cc4)CC3)cc2)Cn2cc([N+](=O)[O-])nc2O1`, the MIC is greater than 32 µg/mL in the experiment with Staphylococcus aureus, greater than 16 µg/mL against Clostridioides difficile [1] and 2 µg/mL (≈ 3.74 µM) against Helicobacter pylori [2].

For `CO[C@H]1/C=C/O[C@@]2(C)Oc3c(C)c(O)c4c(=O)c(c5oc6cc(N7CCN(CCn8c([N+](=O)[O-])cnc8C)CC7)cc(O)c6nc-5c4c3C2=O)NC(=O)/C(C)=C\C=C\[C@H](C)[C@H](O)[C@@H](C)[C@@H](O)[C@@H](C)[C@H](OC(C)=O)[C@@H]1C`, the MIC against Staphylococcus aureus was less than 0.03 µg/mL; against Clostridioides difficile [1] it was 0.002 µg/mL (≈ 0.00193 µM); in the experiment on Helicobacter pylori [2] it was 0.004 µg/mL (≈ 0.00385 µM); in the experiment with Helicobacter pylori [3], 0.5 µg/mL (≈ 0.482 µM); in the experiment with Clostridioides difficile [4], 2 µg/mL (≈ 1.93 µM); against Clostridioides difficile [5], 0.001 µg/mL (≈ 0.000963 µM).

With `CO[C@H]1/C=C/O[C@@]2(C)Oc3c(C)c(O)c4c(O)c(c(/C=N/N5CCN(CCn6c([N+](=O)[O-])cnc6C)CC5)c(O)c4c3C2=O)NC(=O)/C(C)=C\C=C\[C@H](C)[C@H](O)[C@@H](C)[C@@H](O)[C@@H](C)[C@H](OC(C)=O)[C@@H]1C`, the MIC was 0.03 µg/mL (≈ 0.0312 µM) in the experiment on Staphylococcus aureus; 0.002 µg/mL (≈ 0.00208 µM) in the experiment on Clostridioides difficile [1]; 0.25 µg/mL (≈ 0.26 µM) in the experiment on Helicobacter pylori [2]; 2 µg/mL (≈ 2.08 µM) in the experiment on Helicobacter pylori [3]; 2 µg/mL (≈ 2.08 µM) in the experiment with Clostridioides difficile [4]; 0.0005 µg/mL (≈ 0.00052 µM) against Clostridioides difficile [5].

Consider `CO[C@H]1/C=C/O[C@@]2(C)Oc3c(C)c(O)c4c(O)c(c(N5CCN(CC6(C)Cn7cc([N+](=O)[O-])nc7O6)CC5)c(O)c4c3C2=O)NC(=O)/C(C)=C\C=C\[C@H](C)[C@H](O)[C@@H](C)[C@@H](O)[C@@H](C)[C@H](OC(C)=O)[C@@H]1C` (stereo partly specified), for which the MIC in the experiment with Staphylococcus aureus worked out at 0.008 µg/mL (≈ 0.00831 µM); against Clostridioides difficile [1] it was 0.001 µg/mL (≈ 0.00104 µM); in the experiment on Helicobacter pylori [2], 0.25 µg/mL (≈ 0.26 µM).

Consider `CO[C@H]1/C=C/O[C@@]2(C)Oc3c(C)c(O)c4c(=O)c(c5oc6cc(N7CCN(c8ccc(OCC9(C)Cn%10cc([N+](=O)[O-])nc%10O9)cc8)CC7)cc(O)c6nc-5c4c3C2=O)NC(=O)/C(C)=C\C=C\[C@H](C)[C@H](O)[C@@H](C)[C@@H](O)[C@@H](C)[C@H](OC(C)=O)[C@@H]1C` (stereo partly specified), for which the MIC is less than 0.008 µg/mL against Staphylococcus aureus, 0.03 µg/mL (≈ 0.0259 µM) with Clostridioides difficile [1] and 0.06 µg/mL (≈ 0.0518 µM) against Helicobacter pylori [2].

For `CO[C@H]1/C=C/O[C@@]2(C)Oc3c(C)c(O)c4c(O)c(c(N5CCN(Cc6ccc(OCC7Cn8cc([N+](=O)[O-])nc8O7)cc6)CC5)c(O)c4c3C2=O)NC(=O)/C(C)=C\C=C\[C@H](C)[C@H](O)[C@@H](C)[C@@H](O)[C@@H](C)[C@H](OC(C)=O)[C@@H]1C` (stereo partly specified), the MIC with Staphylococcus aureus was less than 0.004 µg/mL; against Helicobacter pylori [2] it was 0.25 µg/mL (≈ 0.237 µM).

Regarding `CO[C@H]1/C=C/O[C@@]2(C)Oc3c(C)c(O)c4c(O)c(c(N5CCN(CCn6c([N+](=O)[O-])cnc6C)CC5)c(O)c4c3C2=O)NC(=O)/C(C)=C\C=C\[C@H](C)[C@H](O)[C@@H](C)[C@@H](O)[C@@H](C)[C@H](OC(C)=O)[C@@H]1C`, the MIC with Staphylococcus aureus is less than 0.015 µg/mL; in the experiment with Clostridioides difficile [1] it was 0.00025 µg/mL (≈ 0.000267 µM); against Helicobacter pylori [2] it was 0.06 µg/mL (≈ 0.0642 µM); against Clostridioides difficile [5], 0.00025 µg/mL (≈ 0.000267 µM).

Take `CO[C@H]1/C=C/O[C@@]2(C)Oc3c(C)c(O)c4c(c3C2=O)C2=NC3(CCN(CC5Cn6cc([N+](=O)[O-])nc6O5)CC3)NC2=C(NC(=O)/C(C)=C\C=C\[C@H](C)[C@H](O)[C@@H](C)[C@@H](O)[C@@H](C)[C@H](OC(C)=O)[C@@H]1C)C4=O` (stereo partly specified): the MIC with Staphylococcus aureus was 0.015 µg/mL (≈ 0.0157 µM); in the experiment with Helicobacter pylori [2] it was 0.06 µg/mL (≈ 0.0626 µM).

In the case of `CO[C@H]1/C=C/O[C@@]2(C)Oc3c(C)c(O)c4c(O)c(c5c(nc6ccc(CCC(=O)N7CCN(CCn8c([N+](=O)[O-])cnc8C)CC7)cn65)c4c3C2=O)NC(=O)/C(C)=C\C=C\[C@H](C)[C@H](O)[C@@H](C)[C@@H](O)[C@@H](C)[C@H](OC(C)=O)[C@@H]1C`, the MIC is 0.004 µg/mL (≈ 0.00376 µM) against Clostridioides difficile [1]; 1 µg/mL (≈ 0.939 µM) against Helicobacter pylori [2]; greater than 8 µg/mL against Helicobacter pylori [3]; 4 µg/mL (≈ 3.76 µM) in the experiment with Clostridioides difficile [4]; 0.004 µg/mL (≈ 0.00376 µM) in the experiment with Clostridioides difficile [5].

As to `CO[C@H]1/C=C/O[C@@]2(C)Oc3c(C)c(O)c4c(O)c(c(N5CCN(Cc6ccc(CO[C@@H]7COc8nc([N+](=O)[O-])cn8C7)cc6)CC5)c(O)c4c3C2=O)NC(=O)/C(C)=C\C=C\[C@H](C)[C@H](O)[C@@H](C)[C@@H](O)[C@@H](C)[C@H](OC(C)=O)[C@@H]1C`, the MIC in the experiment with Staphylococcus aureus was less than 0.008 µg/mL; in the experiment on Clostridioides difficile [1], 0.008 µg/mL (≈ 0.00748 µM); in the experiment with Helicobacter pylori [2], 0.5 µg/mL (≈ 0.468 µM).

On to `CO[C@H]1/C=C/O[C@@]2(C)Oc3c(C)c(O)c4c(O)c(c(N5CCN(C(=O)CO[C@@H]6COc7nc([N+](=O)[O-])cn7C6)CC5)c(O)c4c3C2=O)NC(=O)/C(C)=C\C=C\[C@H](C)[C@H](O)[C@@H](C)[C@@H](O)[C@@H](C)[C@H](OC(C)=O)[C@@H]1C`, for which the MIC is 2 µg/mL (≈ 1.99 µM) in the experiment on Staphylococcus aureus and 4 µg/mL (≈ 3.97 µM) with Helicobacter pylori [2].

As for `CO[C@H]1/C=C/O[C@@]2(C)Oc3c(C)c(O)c4c(c3C2=O)C2=NC3(CCN(CC(=O)Nc5ncc([N+](=O)[O-])s5)CC3)NC2=C(NC(=O)/C(C)=C\C=C\[C@H](C)[C@H](O)[C@@H](C)[C@@H](O)[C@@H](C)[C@H](OC(C)=O)[C@@H]1C)C4=O`, the MIC in the experiment on Clostridioides difficile [1] is 0.001 µg/mL (≈ 0.00102 µM); against Helicobacter pylori [2], 0.004 µg/mL (≈ 0.0041 µM).

Take `CO[C@H]1/C=C/O[C@@]2(C)Oc3c(C)c(O)c4c(c3C2=O)C2=NC3(CCN(CC5(C)Cn6cc([N+](=O)[O-])nc6O5)CC3)NC2=C(NC(=O)/C(C)=C\C=C\[C@H](C)[C@H](O)[C@@H](C)[C@@H](O)[C@@H](C)[C@H](OC(C)=O)[C@@H]1C)C4=O` (stereo partly specified): the MIC in the experiment with Staphylococcus aureus and with Helicobacter pylori [2] was 0.03 µg/mL (≈ 0.0309 µM) in each case.

As for `CO[C@H]1/C=C/O[C@@]2(C)Oc3c(C)c(O)c4c(O)c(c(N5CCN(c6ccc(OCC7(C)Cn8cc([N+](=O)[O-])nc8O7)cc6)CC5)c(O)c4c3C2=O)NC(=O)/C(C)=C\C=C\[C@H](C)[C@H](O)[C@@H](C)[C@@H](O)[C@@H](C)[C@H](OC(C)=O)[C@@H]1C` (stereo partly specified), the figures for the minimal inhibitory concentration (MIC) against Staphylococcus aureus, with Clostridioides difficile [1] and in the experiment with Helicobacter pylori [2] were 0.015 µg/mL (≈ 0.0142 µM), 0.03 µg/mL (≈ 0.0284 µM) and 1 µg/mL (≈ 0.948 µM), respectively.

Regarding `CO[C@H]1/C=C/O[C@@]2(C)Oc3c(C)c(O)c4c(O)c(c(N5CCN(C(=O)c6ccc(OCC7(C)Cn8cc([N+](=O)[O-])nc8O7)cc6)CC5)c(O)c4c3C2=O)NC(=O)/C(C)=C\C=C\[C@H](C)[C@H](O)[C@@H](C)[C@@H](O)[C@@H](C)[C@H](OC(C)=O)[C@@H]1C` (stereo partly specified), the MIC came out at 0.25 µg/mL (≈ 0.231 µM) in the experiment on Staphylococcus aureus and 4 µg/mL (≈ 3.69 µM) in the experiment with Helicobacter pylori [2].

With `CO[C@H]1/C=C/O[C@@]2(C)Oc3c(C)c(O)c4c(c3C2=O)C2=NC3(CCN(Cc5ccc(CO[C@@H]6COc7nc([N+](=O)[O-])cn7C6)cc5)CC3)NC2=C(NC(=O)/C(C)=C\C=C\[C@H](C)[C@H](O)[C@@H](C)[C@@H](O)[C@@H](C)[C@H](OC(C)=O)[C@@H]1C)C4=O`, the MIC in the experiment with Staphylococcus aureus is 0.03 µg/mL (≈ 0.0278 µM); in the experiment on Clostridioides difficile [1], 0.001 µg/mL (≈ 0.000927 µM); against Helicobacter pylori [2] it was 0.03 µg/mL (≈ 0.0278 µM).

As to `COc1ccc2[nH]c([S+]([O-])Cc3ncc(C)c(OC)c3C)nc2c1` (stereo unspecified) [OMEPRAZOLE], the Activity in the experiment with Helicobacter pylori [6] is listed as 1.7 log10CFU.

As to `O=[N+]([O-])c1cn2c(n1)OC[C@@H](OCc1ccc(OC(F)(F)F)cc1)C2` [PRETOMANID], the MIC with Staphylococcus aureus was greater than 32 µg/mL; with Clostridioides difficile [1], 16 µg/mL (≈ 44.5 µM); against Helicobacter pylori [2] it was 2 µg/mL (≈ 5.57 µM).

On to `CO[C@H]1/C=C/O[C@@]2(C)Oc3c(C)c(O)c4c(=O)c(c5oc6cc(N7CCN(CC(C)C)CC7)cc(O)c6nc-5c4c3C2=O)NC(=O)/C(C)=C\C=C\[C@H](C)[C@H](O)[C@@H](C)[C@@H](O)[C@@H](C)[C@H](OC(C)=O)[C@@H]1C` [RIFALAZIL], for which the MIC turned out to be 0.004 µg/mL (≈ 0.00425 µM) against Staphylococcus aureus, 0.001 µg/mL (≈ 0.00106 µM) against Clostridioides difficile [1] and 0.002 µg/mL (≈ 0.00213 µM) against Helicobacter pylori [2].

`CO[C@H]1/C=C/O[C@@]2(C)Oc3c(C)c(O)c4c(O)c(c5c(nc6cc(C)ccn65)c4c3C2=O)NC(=O)/C(C)=C\C=C\[C@H](C)[C@H](O)[C@@H](C)[C@@H](O)[C@@H](C)[C@H](OC(C)=O)[C@@H]1C` [RIFAXIMIN]: the figures for the minimum inhibitory concentration (MIC) against Staphylococcus aureus, against Clostridioides difficile [1] and in the experiment with Helicobacter pylori [2] were 0.06 µg/mL (≈ 0.0763 µM), 0.004 µg/mL (≈ 0.00509 µM) and 1 µg/mL (≈ 1.27 µM), respectively.

As a reminder, the MIC is the least concentration at which growth counts as inhibited.
